# The source made the active and inactive calls.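 The calls were made as follows, unless noted: active = current rise at least 3 SD above the untreated control mean in each of two repeat wells; inactive = the rest.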
# How the values were obtained:
# [1] = thallium flux activation in parental CHO cells, counter-screen for KCNQ1 potentiator project (AID 493006;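 active = duplicate-averaged activation above buffer control mean plus 5 SD of those controls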); details: parental CHO-K1 cells, FluxOR thallium flux, at 10 µM; active compounds read high
# How it was run: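 Test system: parental CHO-K1 cells, FluxOR dye-loaded / Probe or stimulus: potassium plus thallium depolarizing stimulus, 5x stock 12.5 mM K2SO4, Tl2SO4 / Timing: overnight 37 °C plating, 90 min dye, 20 min dark compound / Measured by: kinetic thallium-flux fluorescence / Read-out: max-minus-min fluorescence over baseline, percent of buffer-to-R-L3 span / Benchmarks: buffer and R-L3 controls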
# [2] = biological target: Potassium voltage-gated channel subfamily KQT member 1 (Homo sapiens) (UniProt P51787); test: KCNQ1 potassium channel potentiators, confirmation, FluxOR thallium flux, CHO cells, duplicates (AID 493007;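 active = potentiation averaged over duplicate wells exceeding buffer-only control mean by more than 3 SD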;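 as to outcome: cells depolarized by a potassium plus thallium sulfate stimulus after compound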;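 as to potentiation: 0% = buffer-only wells and 100% = R-L3 activator control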); details: KCNQ1 cell line, FluxOR thallium flux fluorescence, at 10 µM; active compounds read high, % of reference activator effect, buffer zero
# Sequence of Potassium voltage-gated channel subfamily KQT member 1 (Homo sapiens) (P51787 whole entry, looked up): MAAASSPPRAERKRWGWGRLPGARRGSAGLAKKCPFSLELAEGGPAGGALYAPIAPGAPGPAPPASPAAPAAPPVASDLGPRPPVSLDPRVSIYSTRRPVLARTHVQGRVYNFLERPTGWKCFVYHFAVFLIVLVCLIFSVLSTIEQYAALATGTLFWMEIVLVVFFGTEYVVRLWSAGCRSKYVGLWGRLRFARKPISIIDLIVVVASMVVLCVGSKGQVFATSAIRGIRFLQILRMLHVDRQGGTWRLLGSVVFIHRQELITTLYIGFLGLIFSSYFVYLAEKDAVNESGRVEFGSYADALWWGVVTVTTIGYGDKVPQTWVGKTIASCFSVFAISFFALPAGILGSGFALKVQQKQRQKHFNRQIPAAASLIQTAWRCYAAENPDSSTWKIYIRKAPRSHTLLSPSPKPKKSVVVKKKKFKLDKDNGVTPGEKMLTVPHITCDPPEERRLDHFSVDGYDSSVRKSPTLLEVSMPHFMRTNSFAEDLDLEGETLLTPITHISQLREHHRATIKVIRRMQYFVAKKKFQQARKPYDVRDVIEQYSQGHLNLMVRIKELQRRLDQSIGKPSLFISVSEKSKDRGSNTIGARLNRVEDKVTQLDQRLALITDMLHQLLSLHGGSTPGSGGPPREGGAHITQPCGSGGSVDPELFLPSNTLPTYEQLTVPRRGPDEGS
# How it was run: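 Assay system: CHO cells carrying KCNQ1 | Controls: Buffer and R-L3 controls | Schedule: FluxOR dye loading 90 min, compound exposure 20 min, room temperature | Read-out: Baseline-normalized fluorescence change, percent of buffer-to-R-L3 range | Replicates: Each compound tested in duplicate | Technique: Kinetic thallium influx fluorescence with FluxOR dye, 10 s baseline, 110 s post-stimulus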
# [3] = biological target: Potassium voltage-gated channel subfamily KQT member 2 (Rattus norvegicus) (UniProt O88943); test: rat KCNQ2 channel potentiation, selectivity assay for KCNQ1 potentiator project, KCNQ2-CHO-K1 cells (AID 493009;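 active = mean duplicate potentiation above the buffer control mean plus 5 SD of buffer wells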;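 also: assay conditions were tuned for KCNQ1 rather than KCNQ2 modulators; signal is max minus min fluorescence divided by baseline after thallium stimulus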); details: FluxOR thallium flux fluorescence, at 10 µM; active compounds read high, scaled: buffer 0, activator control 100
# Sequence of Potassium voltage-gated channel subfamily KQT member 2 (Rattus norvegicus) (O88943 whole entry, looked up): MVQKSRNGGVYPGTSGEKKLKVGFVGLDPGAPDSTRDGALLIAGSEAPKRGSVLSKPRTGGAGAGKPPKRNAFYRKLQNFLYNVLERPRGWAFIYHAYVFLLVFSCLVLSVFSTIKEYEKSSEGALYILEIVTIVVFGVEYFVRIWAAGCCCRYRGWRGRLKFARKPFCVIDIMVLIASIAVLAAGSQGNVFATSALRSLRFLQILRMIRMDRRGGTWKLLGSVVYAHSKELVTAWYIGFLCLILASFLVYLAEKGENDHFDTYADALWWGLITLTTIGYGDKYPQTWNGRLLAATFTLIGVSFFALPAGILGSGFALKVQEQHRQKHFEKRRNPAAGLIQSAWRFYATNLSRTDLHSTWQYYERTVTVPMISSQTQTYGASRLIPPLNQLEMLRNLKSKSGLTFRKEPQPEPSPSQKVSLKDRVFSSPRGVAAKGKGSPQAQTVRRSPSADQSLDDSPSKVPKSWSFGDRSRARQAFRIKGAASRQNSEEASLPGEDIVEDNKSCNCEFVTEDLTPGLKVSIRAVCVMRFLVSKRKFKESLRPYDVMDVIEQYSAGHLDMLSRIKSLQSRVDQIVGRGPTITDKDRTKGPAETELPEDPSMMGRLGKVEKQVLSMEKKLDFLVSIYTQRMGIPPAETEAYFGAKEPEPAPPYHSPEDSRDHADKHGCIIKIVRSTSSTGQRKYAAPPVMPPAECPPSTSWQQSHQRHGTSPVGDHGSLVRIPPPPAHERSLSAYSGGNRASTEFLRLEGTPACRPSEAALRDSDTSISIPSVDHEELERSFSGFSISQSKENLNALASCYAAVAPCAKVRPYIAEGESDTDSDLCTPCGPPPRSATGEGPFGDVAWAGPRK
# [4] = biological target: Potassium voltage-gated channel subfamily KQT member 1 (Homo sapiens) (UniProt P51787); test: KCNQ1 channel current potentiators, confirmation, orthogonal assay for KCNQ1 potentiator project, IonWorks patch clamp, KCNQ1-CHO cells (AID 493184); details: automated patch clamp current, at 10 µM; active compounds read high
# How it was run: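 Material: KCNQ1-expressing CHO cells; doses: 10 µM final, single point; probe or stimulus: voltage step from -90 mV holding to +40 mV, 2,000 ms; signal: automated voltage clamp, amphotericin B perforated patch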
SMILES,activation [1],potentiation [2],potentiation [3],outcome [4],outcome [1],outcome [2],outcome [3]
CCc1ccc(S(=O)(=O)NC(=S)NC2CCCCC2)cc1,330% (active),108% (active),312% (active),inactive,–,–,–
COCCNC(=O)CN(C)S(=O)(=O)c1ccc(Br)cc1,–,–,–,inactive,inactive,inactive,inactive
Cc1nn(CCc2nn[nH]n2)c2nc(-c3ccc(C4CCCCC4)cc3)cc(C(F)(F)F)c12,296% (active),58% (active),182% (active),inactive,–,–,–
Cc1sc2nc[nH]c(=S)c2c1-c1ccccc1,289% (active),93.5% (active),304% (active),inactive,–,–,–
Cc1onc(-c2ccccc2)c1C(=O)NC(=S)Nc1sc2c(c1C#N)CCC(C)C2 (stereo not given),145% (active),28% (active),142% (active),inactive,–,–,–
Cc1cc(C)c2ccc(C)[n+]([O-])c2c1O,–,–,–,inactive,inactive,inactive,inactive
COc1cccc(C(=O)NNC(=O)C(=O)Nc2ccc(OC)cc2OC)c1,178% (active),41% (active),202% (active),inactive,–,–,–
O=C(NC(=S)N1CCN(c2c(Cl)cccc2[N+](=O)[O-])CC1)c1cccs1,236% (active),156% (active),375% (active),inactive,–,–,–
O=c1c2c(-c3ccco3)csc2nc(SCc2cn3cccnc3n2)n1-c1ccccc1,–,–,–,inactive,inactive,inactive,inactive
CC(=O)c1ccc(OCc2cc(C(=O)N(C)Cc3nc4c(C)cccc4[nH]3)no2)cc1,–,18% (active),–,inactive,inactive,–,inactive
CC(C)c1ccc(OCC(=O)NNC(=S)NC(=O)c2ccco2)c(Br)c1,154% (active),68.5% (active),232% (active),inactive,–,–,–
CCOC(=O)c1sc(NC(=O)c2ccc(OC(C)=O)cc2)nc1C,–,–,–,inactive,inactive,inactive,inactive
O=Cc1c(F)cccc1N1CCCC1,–,–,150% (active),inactive,inactive,inactive,–
CSC(C(=O)c1cc2ccccc2o1)c1ccccc1 (stereo not given),–,–,–,inactive,inactive,inactive,inactive
C=CCSc1nc2sc3c(c2c(=O)n1CC)CCc1ccccc1-3,160% (active),91% (active),192% (active),inactive,–,–,–
O=C1c2ccccc2NC(c2ccc(-c3cccc(Cl)c3)o2)N1O (stereo not given),–,–,–,inactive,inactive,inactive,inactive
COc1ccc(NC(=S)NC(=O)c2ccc(Br)o2)cc1,146% (active),45.5% (active),195% (active),inactive,–,–,–
C=CCn1c(O)c(N=NC(=S)Nc2ccccc2F)c2cc(S(=O)(=O)N3CCOCC3)ccc21,–,26.5% (active),–,inactive,inactive,–,inactive
Cc1csc(N/N=C/c2ccc([N+](=O)[O-])cc2)n1,–,46% (active),158% (active),inactive,inactive,–,–
COc1ccc(C)c2sc(NC(=O)C3=COCCO3)nc12,–,–,–,inactive,inactive,inactive,inactive

SMILES,activation [1],potentiation [2],potentiation [3],outcome [4],outcome [1],outcome [2],outcome [3]
CC1(C)Cc2c(sc(/N=C/N3CCCCCC3)c2C#N)C(C)(C)N1,–,–,–,inactive,inactive,inactive,inactive
O=c1c(O)c(-c2cccs2)oc2ccccc12,290% (active),115% (active),289% (active),inactive,–,–,–
COc1ccc(C)cc1-n1c(SCC(=O)Nc2cc(C)on2)nc2ccccc2c1=O,–,–,–,inactive,inactive,inactive,inactive
COc1ccc(NC(=O)C(=O)NNC(=O)c2ccc(Cl)cc2Cl)cc1,412% (active),200% (active),492% (active),inactive,–,–,–
Oc1c(Br)cc(Br)cc1C=Nc1ccc2c(c1)OCCO2,159% (active),–,–,inactive,–,inactive,inactive
COc1cc(CN2CCC(C)CC2)ccc1OCc1ccccc1,292% (active),90% (active),300% (active),inactive,–,–,–
S=c1nc(SCc2ccccc2)[nH]c2ccccc12,458% (active),320% (active),500% (active),inactive,–,–,–
COc1cccc(N=Nc2ccc3cccnc3c2O)c1,154% (active),29% (active),162% (active),inactive,–,–,–
Cc1cc(Cl)c(S(=O)(=O)Nc2ccc3c(c2)OCO3)cc1OCC(N)=O,–,–,–,inactive,inactive,inactive,inactive
CC(=O)c1c(NC(=O)c2ccccc2)[nH]c(-c2ccccc2)nc1=S,230% (active),67% (active),236% (active),inactive,–,–,–
Cc1c(CN2CCN(C)C(CCO)C2)[nH]c2c(Cl)cccc12 (stereo not given),–,–,–,inactive,inactive,inactive,inactive
CC(C)C(NC(=O)Nc1ccccc1)C(=O)Nc1cccc(S(=O)(=O)N(C)C)c1 (stereo not given),232% (active),67.5% (active),232% (active),inactive,–,–,–
C=CCN(CC=C)C(=S)NC(=O)c1ccc(C)c(Br)c1,779% (active),270% (active),688% (active),inactive,–,–,–
O=c1[nH]c(C(Cl)(Cl)Cl)nc2ccc3ccccc3c12,166% (active),50% (active),202% (active),inactive,–,–,–
Cc1ccc(Nc2c([N+](=O)[O-])ccc3nonc23)c(C)c1,–,–,–,inactive,inactive,inactive,inactive
Nc1nc(N)c(N=Nc2ccc(C(=O)O)cc2)c(N)n1,–,–,–,inactive,inactive,inactive,inactive
O=c1[nH]cc(-c2ccccc2)c(=O)[nH]1,–,–,–,inactive,inactive,inactive,inactive
COc1ccc(S(=O)(=O)NCCOc2ccccc2)cc1OC,–,–,–,inactive,inactive,inactive,inactive
Cc1[nH][nH]c(=O)c1C(c1ccc(-c2ccc(F)cc2)o1)c1c(C)[nH][nH]c1=O,–,–,–,inactive,inactive,inactive,inactive
Oc1c(Br)cc(Br)cc1C=NCc1ccccc1,147% (active),21.5% (active),–,inactive,–,–,inactive

SMILES,activation [1],potentiation [2],potentiation [3],outcome [4],outcome [1],outcome [2],outcome [3]
CCc1ccc(S(=O)(=O)Nc2cc3c(cc2N2CCCCC2)n(C)c(=O)c(=O)n3C)cc1,–,–,–,inactive,inactive,inactive,inactive
Cc1cc(NC(=O)CSc2nc(C3CC3)nc3sc(C)c(C)c23)no1,148% (active),38% (active),172% (active),inactive,–,–,–
Cc1cc(C)c(NC(=O)c2cn3c4c(c(N5CCN(C)CC5)c(F)cc4c2=O)OCC3C)c(C)c1 (stereo not given),–,–,–,inactive,inactive,inactive,inactive
CCC(C)CCCCCCCCCCC(=O)O (stereo not given),382% (active),318% (active),302% (active),inactive,–,–,–
COc1ccc(OCC(=O)N2CCCC2=O)c([N+](=O)[O-])c1,–,–,–,inactive,inactive,inactive,inactive
CN1CCN(c2ccccc2NC(=S)NC(=O)c2cc3ccccc3o2)CC1,–,–,–,inactive,inactive,inactive,inactive
S=c1[nH]c(-c2ccccc2)cs1,380% (active),184% (active),464% (active),inactive,–,–,–
Cc1ccccc1-n1cnnc1SCC(=O)N1CCN(c2ccccc2)CC1,200% (active),49.5% (active),206% (active),inactive,–,–,–
C=CCN(CC=C)C(=S)NC(=O)c1ccc(OC)c(Br)c1,506% (active),199% (active),474% (active),inactive,–,–,–
O=C(NC(=S)Nc1ccccc1N1CCCC1)c1ccccc1Br,179% (active),55% (active),202% (active),inactive,–,–,–
O=C(/C=C/c1ccco1)Nc1scc(-c2ccccc2)c1C(=O)O,–,–,–,inactive,inactive,inactive,inactive
COc1cc(Br)cc(/C=N/c2ncn[nH]2)c1O,140% (active),18.5% (active),–,inactive,–,–,inactive
O=C(Nc1ccc(C(=O)O)cc1)/C(=C\c1ccc2c(c1)OCO2)NC(=O)c1ccc(Br)cc1,–,–,–,inactive,inactive,inactive,inactive
O=c1[nH]sc2ccccc12,–,–,–,inactive,inactive,inactive,inactive
Cc1cccc(C(=O)NNC(=O)C(=O)NC(C)(C)C)c1,159% (active),30.5% (active),146% (active),inactive,–,–,–
CCOC(=O)c1sc2ncnc(NCC(c3cccs3)N(C)C)c2c1C (stereo not given),255% (active),87% (active),263% (active),inactive,–,–,–
Cc1cccc(/C=N/n2c(COc3ccccc3)n[nH]c2=S)c1,–,60.5% (active),142% (active),inactive,inactive,–,–
CC1=NN(C(N)=S)C(=O)C1N=Nc1cccc(Cl)c1C (stereo not given),1010% (active),665% (active),1230% (active),inactive,–,–,–
C=CCn1sc(=N)c(C#N)c1N,528% (active),195% (active),492% (active),inactive,–,–,–
CN1CCN(c2nc(-c3cccs3)cc(C(F)(F)F)n2)CC1,142% (active),–,–,inactive,–,inactive,inactive

# From PubChem BioAssay
